According to ChEMBL document CHEMBL1129978, “Effect of structural modification of enol-carboxamide-type nonsteroidal antiinflammatory drugs on COX-2/COX-1 selectivity” (J Med Chem, 1997):

Assays:
[1] = target: T1, Prostaglandin G/H synthase 1 (Homo sapiens, UniProt P23219); test: Inhibition of human Prostaglandin G/H synthase 1 at 10 ug/mL expressed as mean percent inhibition of control PGE-2 production
Outline: (§1)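 Human COX-1 and COX-2 genes expressed in a baculovirus system; microsomes prepared from High Five insect cells and used as the enzyme source. Activity read as PGE2 production. Each dose run in duplicate wells within each experiment, and values given as mean percent inhibition of control PGE2.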

[2] = target: T1, Prostaglandin G/H synthase 1; test: Inhibition of human Prostaglandin G/H synthase 1 at 0.1 ug/mL expressed as mean percent inhibition of control PGE-2 production; outline: as §1
[3] = target: T1, Prostaglandin G/H synthase 1; test: Inhibition of human Prostaglandin G/H synthase 1 at 1 ug/mL expressed as mean percent inhibition of control PGE-2 production; outline: as §1

T1 sequence (P23219 whole entry): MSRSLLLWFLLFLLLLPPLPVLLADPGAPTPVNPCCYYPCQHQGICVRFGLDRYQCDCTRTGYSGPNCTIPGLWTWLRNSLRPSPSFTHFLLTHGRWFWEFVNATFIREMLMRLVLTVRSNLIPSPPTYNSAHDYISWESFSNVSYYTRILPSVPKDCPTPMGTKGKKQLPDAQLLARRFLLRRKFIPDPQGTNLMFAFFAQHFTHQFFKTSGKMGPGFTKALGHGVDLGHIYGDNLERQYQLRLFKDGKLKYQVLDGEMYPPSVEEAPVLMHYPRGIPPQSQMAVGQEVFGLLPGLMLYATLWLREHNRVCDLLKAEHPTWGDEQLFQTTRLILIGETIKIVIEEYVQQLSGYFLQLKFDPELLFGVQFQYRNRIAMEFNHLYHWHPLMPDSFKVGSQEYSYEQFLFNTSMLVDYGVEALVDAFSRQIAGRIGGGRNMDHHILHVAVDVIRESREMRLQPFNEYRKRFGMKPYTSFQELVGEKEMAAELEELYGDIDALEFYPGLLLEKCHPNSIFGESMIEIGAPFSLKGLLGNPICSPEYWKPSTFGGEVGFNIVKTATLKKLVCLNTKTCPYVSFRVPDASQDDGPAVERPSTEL

SMILES	inhibition [1]	inhibition [2]	inhibition [3]
Cc1cnc(NC(=O)C2=C(O)c3sc4cc(Cl)ccc4c3S(=O)(=O)N2C)s1	100%	58%	100%
Cc1ccc2c(c1)C(O)=C(C(=O)Nc1ccccc1)N(C)S2(=O)=O	-1%	-1%	-8%
Cc1cnc(N/C(O)=C2\C(=O)N(C)C(=O)c3ccc(Cl)cc32)s1	76%	5%	35%
Cc1cnc(NC(=O)C2=C(O)N(C)S(=O)(=O)c3ccccc32)s1	66%	3%	18%
CC1Sc2ccc(Cl)cc2C(O)=C1C(=O)Nc1cccc(Cl)c1 (stereo not drawn)	12%	15%	10%
O=C1/C(=C(/O)Nc2ccc(Cl)cc2Cl)c2cc(Cl)ccc2C(=O)N1Cc1ccccc1	100%	6%	84%
Cc1nnc(NC(=O)C2=C(O)c3ccccc3S(=O)(=O)N2C)s1	2%	0%	18%
Cc1cnc(NC(=O)C2=C(O)c3cc(Cl)ccc3SC2)s1	18%	11%	21%
COc1ccc2c(c1)S(=O)(=O)N(C)C(C(=O)Nc1ncc(C)s1)=C2O	50%	6%	16%
CN1C(C(=O)Nc2ccccn2)=C(O)c2c(c3cc(Cl)ccc3n2C)S1(=O)=O	90%		28%
CN1C(O)=C(C(=O)Nc2ccc(Cl)cc2)c2cc3ccccc3cc2S1(=O)=O	100%	57%	100%
COc1ccc2c(c1)S(=O)(=O)N(C)C(C(=O)Nc1ccccn1)=C2O	44%	-2%	9%
Cc1cc2c(s1)C(C(=O)Nc1ccc(Cl)cc1)=C(O)N(C)S2(=O)=O	98%	40%	80%
CN1C(=O)/C(=C(/O)Nc2ccccc2)c2cc(Cl)ccc2C1=O	78%	13%	42%
CN1C(C(=O)Nc2nccs2)=C(O)c2sc3cc(Cl)ccc3c2S1(=O)=O	100%	99%	100%
Cc1cnc(NC(=O)C2=C(O)c3ccccc3SC2(C)C)s1	16%		11%
CN1C(O)=C(C(=O)Nc2ccc(Br)cc2)c2cc(Cl)ccc2S1(=O)=O	97%	33%	97%
CN1C(C(=O)Nc2ccccc2)=C(O)c2ccc3ccccc3c2S1(=O)=O	88%	4%	64%
CN1C(C(=O)Nc2ccccn2)=C(O)c2c(c3ccccc3n2C)S1(=O)=O	90%	0%	14%
COc1ccc2c(c1)c1c(n2C)C(O)=C(C(=O)Nc2ccccc2)N(C)S1(=O)=O	79%	6%	23%
CN1C(O)=C(C(=O)Nc2nccs2)c2cc(Cl)ccc2S1(=O)=O	98%	18%	76%
CN1C(C(=O)Nc2nccs2)=C(O)c2ccc3ccccc3c2S1(=O)=O	100%	75%	100%
Cc1cnc(NC(=O)C2=C(O)c3ccc(F)cc3S(=O)(=O)N2C)s1	82%	-4%	36%

SMILES	inhibition [1]	inhibition [2]	inhibition [3]
CN1C(C(=O)Nc2ccccc2)=C(O)c2cc(Cl)ccc2S1(=O)=O	17%	15%	16%
Cc1ccc2c(c1)S(=O)(=O)N(C)C(C(=O)Nc1ncc(C)s1)=C2O	69%	8%	31%
CN1C(C(=O)Nc2nccs2)=C(O)c2c(c3ccccc3n2C)S1(=O)=O	97%	-2%	44%
O=C(Nc1cccc(Cl)c1)C1=C(O)c2cc(Cl)ccc2S(=O)(=O)C1	94%	-10%	64%
CN1C(O)=C(C(=O)Nc2nccs2)c2ccc(Cl)cc2S1(=O)=O	99%	-8%	66%
Cc1ccc2c(c1)/C(=C(\O)Nc1ncc(C)s1)C(=O)N(C)C2=O	51%	30%	52%
CN1C(O)=C(C(=O)Nc2ccccn2)c2cc(Cl)ccc2S1(=O)=O	96%		53%
Cc1cc2c(o1)C(O)=C(C(=O)Nc1ncc(C)s1)N(C)S2(=O)=O	1%	-8%	-7%
COc1ccc2c(c1)C(O)=C(C(=O)Nc1ccccc1)N(C)S2(=O)=O	-3%	-6%	-5%
O=C(Nc1cccc(Cl)c1)C1=C(O)c2ccccc2SC1	83%	19%	75%
CCN1C(O)=C(C(=O)Nc2ccc(Cl)cc2Cl)c2cc(Cl)ccc2S1(=O)=O	99%	36%	85%
CN1C(O)=C(C(=O)Nc2ccc(Br)cc2)c2ccc(Cl)cc2S1(=O)=O	100%	27%	89%
Cc1cnc(NC(=O)C2=C(O)c3ccccc3S(=O)(=O)N2Cc2ccccc2)s1	42%	3%	10%
Cc1ccc2c(c1)C(O)=C(C(=O)Nc1ncc(C)s1)N(C)S2(=O)=O	24%	0%	14%
Cc1ccc2c(c1)/C(=C(\O)Nc1ccccn1)C(=O)N(C)C2=O	73%	22%	62%
CN1C(C(=O)Nc2ccccc2)=C(O)c2c(ccc3ccccc23)S1(=O)=O	18%		-5%
O=C(Nc1cccc(Cl)c1)C1=C(O)c2cc(Cl)ccc2SC1	54%	31%	26%
CN1C(C(=O)Nc2ccc(Cl)cc2)=C(O)c2cc(Cl)ccc2S1(=O)=O	18%	6%	23%
Cc1cnc(NC(=O)C2=C(O)c3ccccc3SC2)s1	35%	16%	29%
Cc1coc(NC(=O)C2=C(O)c3ccccc3S(=O)(=O)N2C)n1	-7%	5%	5%
CN1C(C(=O)Nc2ccc(Cl)cc2)=C(O)c2ccc3ccccc3c2S1(=O)=O	38%	15%	34%
CN1C(c2nc3ccccc3[nH]2)=C(O)c2ccccc2S1(=O)=O	16%	-4%	4%
O=C(Nc1ccc(Cl)cc1Cl)C1=C(O)N(C2CC2)S(=O)(=O)c2ccc(Cl)cc21	100%	24%	65%

SMILES	inhibition [1]	inhibition [2]	inhibition [3]
CN1C(C(=O)Nc2ccccn2)=C(O)c2sc3cc(Cl)ccc3c2S1(=O)=O	93%	69%	100%
CN1C(O)=C(C(=O)Nc2ccc(Br)cc2)c2ccccc2S1(=O)=O	100%	54%	88%
COc1ccc2c(c1)c1c(n2C)C(O)=C(C(=O)Nc2nccs2)N(C)S1(=O)=O	86%	3%	33%
CCCc1csc(NC(=O)C2=C(O)c3ccccc3S(=O)(=O)N2C)n1	44%	-3%	1%
CN1C(C(=O)Nc2ccccn2)=C(O)c2cc(Cl)ccc2S1(=O)=O	43%	3%	14%
CN1C(O)=C(C(=O)Nc2ccc(Cl)cc2Cl)c2sc(Cl)cc2S1(=O)=O	91%	32%	57%
COc1ccc2c(c1)C(O)=C(C(=O)Nc1ccc(Cl)cc1)N(C)S2(=O)=O	14%	9%	13%
CCN1C(C(=O)Nc2ncc(C)s2)=C(O)c2ccccc2S1(=O)=O	27%	-2%	-6%
CN1C(O)=C(C(=O)Nc2ccc(Cl)cc2Cl)c2cc(F)ccc2S1(=O)=O	100%	40%	94%
Cc1cc2c(s1)S(=O)(=O)N(C)C(C(=O)Nc1ccccc1F)=C2O	100%	78%	96%
Cc1cnc(N/C(O)=C2\C(=O)N(Cc3ccccc3)C(=O)c3ccc(Cl)cc32)s1	83%	8%	35%
CCn1c2c(c3ccccc31)S(=O)(=O)N(C)C(C(=O)Nc1nccs1)=C2O	81%		-1%
CCn1c2c(c3ccccc31)S(=O)(=O)N(C)C(C(=O)Nc1ccccn1)=C2O	25%	-4%	-1%
Cc1ccc2c(c1)/C(=C(\O)Nc1ccccc1)C(=O)N(C)C2=O	90%	40%	72%
COc1ccc2c(c1)C(O)=C(C(=O)Nc1ncc(C)s1)N(C)S2(=O)=O		-1%	
CN1C(C(=O)Nc2nccs2)=C(O)c2ccccc2S1(=O)=O	51%		17%
Cc1cc2c(s1)S(=O)(=O)N(C)C(C(=O)Nc1nccs1)=C2O		1%	5%
Cn1c(C(=O)Nc2ccccn2)c(O)c2ccccc2c1=O	19%		-3%
Cc1ccc2c(c1)C(O)=C(C(=O)Nc1ccccn1)N(C)S2(=O)=O		-9%	5%
CN1C(C(=O)Nc2ccccn2)=C(O)c2c(ccc3ccccc23)S1(=O)=O	25%		-10%
CN1C(C(=O)Nc2ccccc2)=C(O)c2c(c3cc(Cl)ccc3n2C)S1(=O)=O		1%	10%
